Results as given in ChEMBL document CHEMBL4699542, “Design and synthesis of novel methoxypyridine-derived gamma-secretase modulators” (Bioorg Med Chem, 2020).
In brackets after ≈: the same amount, converted by molar mass.

Experiments:
[1] = Kinetic aqueous solubility of the compound in pH 7.4 PBS buffer by UV/Visible absorbance analysis; assay type: physicochemical; settings: read-out: Kinetic_solubility
Outline: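 Kinetic solubility determined in PBS at pH 7.4 by UV/Vis absorbance, reported in μM.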

Gamma-secretase = assay: Modulation of gamma secretase in human SH-SY5Y cells overexpressing wild type APP751 assessed as inhibition of amyloid beta (35 to 42 residues) formation incubated for overnight by ELISA; assay type: cell-based
Outline: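 SHSY5Y-APP751 cells plated at 75K/well and incubated overnight at 37 °C, then treated 24 h over 10 concentrations ([…]–10 μM, 1:3.16 steps, in duplicate). Medium Aβ42 measured by sandwich ELISA (Aβ35–42 capture, AP-conjugated Aβ1–12 detection, CDP-Star luminescence) against an Aβ42 standard curve.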

[2] = Metabolic stability in rat liver microsomes assessed as parent compound remaining at 1 uM incubated for 30 mins; assay type: ADME, Microsome; settings: 0.5 h
Outline: (§1)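 Test compound at 1 μM incubated 30 min with human, rat or mouse liver microsomes (1 mg/mL); parent remaining expressed as %.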

[3] = Metabolic stability in mouse liver microsomes assessed as parent compound remaining at 1 uM incubated for 30 mins; assay type: ADME, Microsome; settings: 0.5 h; outline: as §1
[4] = Metabolic stability in human liver microsomes assessed as parent compound remaining at 1 uM incubated for 30 mins; assay type: ADME, Microsome; settings: for Stabilty: microsomes, 0.5 h, 1 µM; outline: as §1
Cytochrome P450 2C9 = Cytochrome P450 2C9 (Homo sapiens, UniProt P11712); assay: Inhibition of recombinant CYP2C9 (unknown origin) by fluorescence-based assay; assay type: ADME
Outline: (§2)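 Recombinant CYP isoforms (five tested) screened for inhibition in fluorescence-based assays; IC50 in μM.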

Cytochrome P450 3A4 = Cytochrome P450 3A4 (Homo sapiens, UniProt P08684); assay: Inhibition of recombinant CYP3A4 (unknown origin) by fluorescence-based assay; assay type: ADME
Cytochrome P450 2C19 = Cytochrome P450 2C19 (Homo sapiens, UniProt P33261); assay: Inhibition of recombinant CYP2C19 (unknown origin) by fluorescence-based assay; assay type: ADME; outline: as §2
Cytochrome P450 1A2 = target: T1, Cytochrome P450 1A2 (Homo sapiens, UniProt P05177); assay: Inhibition of recombinant CYP1A2 (unknown origin) by fluorescence-based assay; assay type: ADME; outline: as §2
T1 sequence (P05177 whole entry): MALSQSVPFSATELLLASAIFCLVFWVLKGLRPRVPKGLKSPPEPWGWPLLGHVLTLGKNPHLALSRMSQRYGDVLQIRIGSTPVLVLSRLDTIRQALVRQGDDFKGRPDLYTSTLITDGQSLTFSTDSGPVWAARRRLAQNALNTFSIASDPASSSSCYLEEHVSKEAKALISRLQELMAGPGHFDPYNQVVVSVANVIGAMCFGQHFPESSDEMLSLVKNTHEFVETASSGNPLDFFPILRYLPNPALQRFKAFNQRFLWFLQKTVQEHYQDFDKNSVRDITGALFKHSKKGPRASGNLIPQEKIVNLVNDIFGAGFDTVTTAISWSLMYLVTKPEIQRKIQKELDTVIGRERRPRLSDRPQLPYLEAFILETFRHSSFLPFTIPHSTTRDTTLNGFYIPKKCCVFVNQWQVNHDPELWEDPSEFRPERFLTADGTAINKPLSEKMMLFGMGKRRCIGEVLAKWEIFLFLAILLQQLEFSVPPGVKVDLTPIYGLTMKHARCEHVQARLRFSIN

Cytochrome P450 2D6 = Cytochrome P450 2D6 (Homo sapiens, UniProt P10635); assay: Inhibition of recombinant CYP2D6 (unknown origin) by fluorescence-based assay; assay type: ADME; outline: as §2
Cytochrome P450 2D6, sequence (P10635 whole entry): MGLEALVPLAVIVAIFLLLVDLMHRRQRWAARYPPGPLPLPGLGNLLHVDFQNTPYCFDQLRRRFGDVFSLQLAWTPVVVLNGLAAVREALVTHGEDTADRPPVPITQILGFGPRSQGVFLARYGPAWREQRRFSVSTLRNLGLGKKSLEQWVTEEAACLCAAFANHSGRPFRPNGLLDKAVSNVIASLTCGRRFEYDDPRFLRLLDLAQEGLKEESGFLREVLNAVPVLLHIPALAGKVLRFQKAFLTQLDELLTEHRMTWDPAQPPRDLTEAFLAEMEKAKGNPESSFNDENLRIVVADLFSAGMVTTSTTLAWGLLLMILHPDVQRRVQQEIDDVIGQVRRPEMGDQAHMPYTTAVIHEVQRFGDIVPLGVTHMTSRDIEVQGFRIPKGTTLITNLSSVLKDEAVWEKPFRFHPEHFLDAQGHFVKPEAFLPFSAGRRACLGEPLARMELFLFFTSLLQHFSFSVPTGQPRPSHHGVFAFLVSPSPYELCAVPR

Cytochrome P450 2C9, sequence (P11712 whole entry, canonical isoform): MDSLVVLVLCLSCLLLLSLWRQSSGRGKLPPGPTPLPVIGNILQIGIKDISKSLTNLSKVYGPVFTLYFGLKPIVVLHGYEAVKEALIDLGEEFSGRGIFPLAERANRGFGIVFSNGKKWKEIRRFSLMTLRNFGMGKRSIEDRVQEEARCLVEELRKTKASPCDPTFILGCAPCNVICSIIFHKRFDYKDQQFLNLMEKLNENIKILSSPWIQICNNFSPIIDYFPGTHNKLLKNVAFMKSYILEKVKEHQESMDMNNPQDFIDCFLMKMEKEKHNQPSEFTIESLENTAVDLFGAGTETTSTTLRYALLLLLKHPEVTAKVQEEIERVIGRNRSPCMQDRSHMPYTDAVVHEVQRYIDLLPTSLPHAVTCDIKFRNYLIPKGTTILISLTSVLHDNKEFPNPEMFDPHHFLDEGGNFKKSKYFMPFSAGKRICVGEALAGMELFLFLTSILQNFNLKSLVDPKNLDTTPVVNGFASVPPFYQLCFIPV
Cytochrome P450 2C19, sequence (P33261 whole entry): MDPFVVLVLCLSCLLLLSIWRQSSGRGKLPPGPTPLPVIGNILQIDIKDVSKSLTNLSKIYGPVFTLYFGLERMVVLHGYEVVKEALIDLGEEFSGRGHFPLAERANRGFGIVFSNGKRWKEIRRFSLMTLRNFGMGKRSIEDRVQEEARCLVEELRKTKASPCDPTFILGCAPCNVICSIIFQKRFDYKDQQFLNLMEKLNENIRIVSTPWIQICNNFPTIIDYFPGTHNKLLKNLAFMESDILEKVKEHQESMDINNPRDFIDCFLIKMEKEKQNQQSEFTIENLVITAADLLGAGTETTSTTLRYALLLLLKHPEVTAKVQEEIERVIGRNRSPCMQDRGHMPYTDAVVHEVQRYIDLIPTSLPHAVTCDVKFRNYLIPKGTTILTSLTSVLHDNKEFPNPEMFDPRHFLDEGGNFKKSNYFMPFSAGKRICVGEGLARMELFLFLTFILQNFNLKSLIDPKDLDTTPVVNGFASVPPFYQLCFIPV
Cytochrome P450 3A4, sequence (P08684 whole entry): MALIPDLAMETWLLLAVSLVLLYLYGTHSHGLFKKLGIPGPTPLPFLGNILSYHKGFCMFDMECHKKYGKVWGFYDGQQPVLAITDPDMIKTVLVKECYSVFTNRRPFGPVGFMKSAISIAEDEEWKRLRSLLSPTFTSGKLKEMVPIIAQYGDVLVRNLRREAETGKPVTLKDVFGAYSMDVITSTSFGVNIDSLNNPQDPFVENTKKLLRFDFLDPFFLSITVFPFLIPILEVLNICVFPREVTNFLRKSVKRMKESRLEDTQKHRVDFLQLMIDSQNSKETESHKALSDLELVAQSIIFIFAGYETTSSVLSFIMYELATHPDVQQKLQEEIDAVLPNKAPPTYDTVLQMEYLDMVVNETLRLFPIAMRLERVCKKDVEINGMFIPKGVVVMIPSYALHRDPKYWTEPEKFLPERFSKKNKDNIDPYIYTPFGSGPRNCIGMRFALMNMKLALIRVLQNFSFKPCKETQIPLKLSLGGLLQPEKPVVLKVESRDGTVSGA

SMILES | solubility kinetic [1] | IC50 (Gamma-secretase) | Stabilty [2] | Stabilty [3] | Stabilty [4] | other results
CCn1nc2c(c1Nc1nc(-c3ccc(-n4cnc(C)c4)c(OC)c3)cs1)CCCC2 | 4.6 µM (≈ 2 µg/mL) | 171 nM | – | – | – | –
COc1nc(-c2csc(Nc3c4c(nn3CCCN3CCOCC3)CCCC4)n2)ccc1-n1cnc(C)c1 | 39 µM (≈ 20.9 µg/mL) | 126 nM | 6.4% | 0.7% | 1.9% | –
CCn1nc(C(C)(C)C)cc1Nc1nc(-c2ccc(-n3cnc(C)c3)c(OC)c2)cs1 | – | 96 nM | – | – | – | –
COc1nc(-c2csc(Nc3c4c(nn3C)CCCC4)n2)ccc1-n1cnc(C)c1 | 15 µM (≈ 6.32 µg/mL) | 105 nM | 60% | 34% | 36% | –
Cc1cn(-c2ccc(-c3csc(Nc4c5c(nn4C)CCCC5)n3)cc2)cn1 | – | 453 nM | 56% | 84% | – | remaining at 0.5 h, 1 µM ([4]; liver microsomes): 55%
COc1nc(-c2csc(Nc3c4c(nn3C3CCC3)CCC4)n2)ccc1-n1cnc(C)c1 | 2.7 µM (≈ 1.21 µg/mL) | 21 nM | 37% | 26% | 3% | –
COc1nc(-c2csc(Nc3cc(C(F)(F)F)nn3CC(F)(F)F)n2)ccc1-n1cnc(C)c1 | 2 µM (≈ 1.01 µg/mL) | 199 nM | – | – | – | –
CCn1nc(C(C)C)cc1Nc1nc(-c2ccc(-n3cnc(C)c3)c(OC)n2)cs1 | – | 184 nM | – | – | – | –
CCn1nc2c(c1Nc1nc(-c3ccc(-n4cnc(C)c4)c(OC)n3)cs1)CCC2(C)C | 8.8 µM (≈ 3.96 µg/mL) | 109 nM | 61% | 49% | 31% | IC50 (Cytochrome P450 2C9): 48000 nM; IC50 (Cytochrome P450 3A4): 750 nM; IC50 (Cytochrome P450 2C19): 15000 nM; IC50 (Cytochrome P450 1A2): > 100000 nM; IC50 (Cytochrome P450 2D6): > 100000 nM
COc1nc(-c2csc(Nc3cc(C(C)(C)C)nn3C(C)C)n2)ccc1-n1cnc(C)c1 | 23 µM (≈ 10.4 µg/mL) | 64 nM | 75% | 40% | 21% | IC50 (Cytochrome P450 2C9): 14000 nM; IC50 (Cytochrome P450 3A4): 2300 nM; IC50 (Cytochrome P450 2C19): 14000 nM; IC50 (Cytochrome P450 1A2): > 100000 nM; IC50 (Cytochrome P450 2D6): > 100000 nM
COc1nc(-c2csc(Nc3c4c(nn3CC(F)(F)F)CCCC4)n2)ccc1-n1cnc(C)c1 | 7.4 µM (≈ 3.62 µg/mL) | 57 nM | 41% | 39% | 13% | –
COc1nc(-c2csc(Nc3c4c(nn3C3CCC3)CCCC4)n2)ccc1-n1cnc(C)c1 | 30 µM (≈ 13.8 µg/mL) | 64 nM | 42% | 44% | 9.5% | IC50 (Cytochrome P450 2C9): 660 nM; IC50 (Cytochrome P450 3A4): 590 nM; IC50 (Cytochrome P450 2C19): 1600 nM; IC50 (Cytochrome P450 1A2): > 100000 nM; IC50 (Cytochrome P450 2D6): > 100000 nM
COc1nc(-c2csc(Nc3c4c(nn3C3CCOC3)CCCC4)n2)ccc1-n1cnc(C)c1 (racemic) | 19 µM (≈ 9.07 µg/mL) | 102 nM | 42% | 70% | 2.1% | –
COc1nc(-c2csc(Nc3c4c(nn3CCCO)CCCC4)n2)ccc1-n1cnc(C)c1 | 23 µM (≈ 10.7 µg/mL) | 50 nM | 52% | 32% | 17% | IC50 (Cytochrome P450 2C9): > 100000 nM; IC50 (Cytochrome P450 3A4): 2200 nM; IC50 (Cytochrome P450 2C19): 31000 nM; IC50 (Cytochrome P450 1A2): > 100000 nM; IC50 (Cytochrome P450 2D6): > 100000 nM
COc1nc(-c2csc(Nc3c4c(nn3CCN3CCCCC3)CCCC4)n2)ccc1-n1cnc(C)c1 | 46 µM (≈ 23.9 µg/mL) | 208 nM | – | – | – | –
COc1nc(-c2csc(Nc3c4c(nn3C3CCCCC3)CCCC4)n2)ccc1-n1cnc(C)c1 | < 1.6 µM | 63 nM | – | – | – | –
Cc1cn(-c2ccc(-c3csc(Nc4c5c(nn4C)CCCC5)n3)cn2)cn1 | – | > 1000 nM | – | – | – | –
CCn1nc(C(C)(C)C)cc1Nc1nc(-c2ccc(-n3cnc(C)c3)c(OC)n2)cs1 | 15 µM (≈ 6.56 µg/mL) | 114 nM | 89% | 67% | 38% | –
COc1nc(-c2csc(Nc3c4c(nn3CCN3CCOCC3)CCCC4)n2)ccc1-n1cnc(C)c1 | 70 µM (≈ 36.4 µg/mL) | 177 nM | 22% | 11% | 0% | –
CCn1nccc1Nc1nc(-c2ccc(-n3cnc(C)c3)c(OC)n2)cs1 | – | > 1000 nM | – | – | – | –
COc1cc(-c2csc(Nc3c4c(nn3C)CCCC4)n2)ccc1-n1cnc(C)c1 | – | 148 nM | – | – | – | –
COc1nc(-c2csc(Nc3cc(C(F)(F)F)nn3C(C)(C)C)n2)ccc1-n1cnc(C)c1 | < 1.6 µM | 126 nM | – | – | – | –
COc1nc(-c2csc(Nc3c4c(nn3C(C)C)CCC4)n2)ccc1-n1cnc(C)c1 | 5.7 µM (≈ 2.48 µg/mL) | 90 nM | 56% | 34% | 23% | –

SMILES | solubility kinetic [1] | IC50 (Gamma-secretase) | Stabilty [2] | Stabilty [3] | Stabilty [4] | other results
COc1cc(-c2csc(Nc3cc(C(C)(C)C)nn3C)n2)ccc1-n1cnc(C)c1 | – | 253 nM | 76% | 92% | 60% | –
CCn1nc(C(C)(C)C)cc1Nc1nc(-c2ccc(-n3cnc(C)c3)cc2)cs1 | – | 339 nM | – | – | – | –
Cc1cn(-c2ccc(-c3csc(Nc4cc(C(C)(C)C)nn4C)n3)cc2)cn1 | – | 275 nM | – | – | – | –
COc1nc(-c2csc(Nc3c4c(nn3C(C)C)CCCC4)n2)ccc1-n1cnc(C)c1 | 3.3 µM (≈ 1.48 µg/mL) | 46 nM | 64% | 45% | 10% | –
COc1nc(-c2csc(Nc3c4c(nn3CCO)CCC4)n2)ccc1-n1cnc(C)c1 | 29 µM (≈ 12.7 µg/mL) | 75 nM | 86% | 73% | 42% | IC50 (Cytochrome P450 2C9): 50000 nM; IC50 (Cytochrome P450 3A4): < 50 nM; IC50 (Cytochrome P450 2C19): 9200 nM; IC50 (Cytochrome P450 1A2): > 100000 nM; IC50 (Cytochrome P450 2D6): > 100000 nM
COc1nc(-c2csc(Nc3cc(C(C)(C)C)nn3CCF)n2)ccc1-n1cnc(C)c1 | 3.3 µM (≈ 1.5 µg/mL) | 73 nM | 86% | 67% | 49% | IC50 (Cytochrome P450 2C9): 4100 nM; IC50 (Cytochrome P450 3A4): 40 nM; IC50 (Cytochrome P450 2C19): 3300 nM; IC50 (Cytochrome P450 1A2): 64000 nM; IC50 (Cytochrome P450 2D6): > 100000 nM
CCCn1nc2c(c1Nc1nc(-c3ccc(-n4cnc(C)c4)c(OC)n3)cs1)CCCC2 | < 1.6 µM | 48 nM | – | – | – | –
COc1nc(-c2csc(Nc3c4c(nn3C3CCOCC3)CCCC4)n2)ccc1-n1cnc(C)c1 | 4.7 µM (≈ 2.31 µg/mL) | 102 nM | – | – | – | –
COc1nc(-c2csc(Nc3c4c(nn3C3CCCC3)CCCC4)n2)ccc1-n1cnc(C)c1 | 1.8 µM (≈ 0.856 µg/mL) | 83 nM | – | – | – | –
CCn1nc2c(c1Nc1nc(-c3ccc(-n4cnc(C)c4)nc3)cs1)CCCC2 | – | > 1000 nM | – | – | – | –
COc1nc(-c2csc(Nc3cc(C(C)(C)C)nn3C(C)(C)C)n2)ccc1-n1cnc(C)c1 | < 1.6 µM | 40 nM | – | – | – | –
COc1nc(-c2csc(Nc3cc(C(C)(C)C)nn3C)n2)ccc1-n1cnc(C)c1 | – | 136 nM | – | – | – | –
COc1nc(-c2csc(Nc3c4c(nn3C(C)(C)C)CCC4)n2)ccc1-n1cnc(C)c1 | 3.9 µM (≈ 1.75 µg/mL) | 62 nM | 55% | 20% | 21% | –
COCCn1nc2c(c1Nc1nc(-c3ccc(-n4cnc(C)c4)c(OC)n3)cs1)CCCC2 | 20 µM (≈ 9.31 µg/mL) | 144 nM | 45% | 29% | 1.8% | –
CCn1nc(C(C)(C)C)cc1Nc1nc(-c2ccc(-n3cnc(C)c3)nc2)cs1 | < 1.6 µM | 292 nM | 60% | 87% | 43% | –
CCn1nc2c(c1Nc1nc(-c3ccc(-n4cnc(C)c4)c(O)n3)cs1)CCCC2 | – | 468 nM | – | – | – | –
CCn1nc2c(c1Nc1nc(-c3ccc(-n4cnc(C)c4)cc3)cs1)CCCC2 | – | 660 nM | – | – | – | –
CCCn1nc(C(C)(C)C)cc1Nc1nc(-c2ccc(-n3cnc(C)c3)c(OC)n2)cs1 | 2.1 µM (≈ 0.948 µg/mL) | 100 nM | – | – | – | –
CCn1nc2c(c1N(C)c1nc(-c3ccc(-n4cnc(C)c4)c(OC)n3)cs1)CCCC2 | 3.4 µM (≈ 1.53 µg/mL) | 636 nM | – | – | – | –
CCn1nc2c(c1Nc1nc(-c3cnc(-n4cnc(C)c4)c(OC)n3)cs1)CCCC2 | < 1.6 µM | 89 nM | – | – | – | –
Cc1cn(-c2ccc(-c3csc(Nc4cc(C(C)(C)C)nn4C)n3)cn2)cn1 | – | 590 nM | – | – | – | –
COc1nc(-c2csc(Nc3c4c(nn3C3CCN(C)CC3)CCCC4)n2)ccc1-n1cnc(C)c1 | 92 µM (≈ 46.4 µg/mL) | > 1000 nM | – | – | – | –
